Experimental data: ChEMBL document CHEMBL1221386, “Synthesis and pharmacological evaluation of 3-aryl-3-azolylpropan-1-amines as selective triple serotonin/norepinephrine/dopamine reuptake inhibitors” (Bioorg Med Chem Lett, 2010)

How the values were obtained:
Mus musculus [1] = experiment: Antidepressant activity in mouse assessed as change in locomotion at 150 mg/kg, po; assay type: functional
Outline: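 Spontaneous locomotor activity in mice measured 1 h after oral dosing. Expressed relative to the control group set at 100%.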

[2] = Tmax in rat at 10 mg/kg, po; assay type: ADME, organism-based; set-up: dose 10 mg/kg, route oral; conditions: in vivo
Mus musculus [3] = experiment: Analgesic activity in mouse assessed as reduction of acetic acid-induced writhing at 30 mg/kg
[4] = biological target: T1, 5-hydroxytryptamine receptor 2C (Homo sapiens) (UniProt P28335); experiment: Inhibition of 5HT2C receptor at 10 uM
T1 sequence (whole entry): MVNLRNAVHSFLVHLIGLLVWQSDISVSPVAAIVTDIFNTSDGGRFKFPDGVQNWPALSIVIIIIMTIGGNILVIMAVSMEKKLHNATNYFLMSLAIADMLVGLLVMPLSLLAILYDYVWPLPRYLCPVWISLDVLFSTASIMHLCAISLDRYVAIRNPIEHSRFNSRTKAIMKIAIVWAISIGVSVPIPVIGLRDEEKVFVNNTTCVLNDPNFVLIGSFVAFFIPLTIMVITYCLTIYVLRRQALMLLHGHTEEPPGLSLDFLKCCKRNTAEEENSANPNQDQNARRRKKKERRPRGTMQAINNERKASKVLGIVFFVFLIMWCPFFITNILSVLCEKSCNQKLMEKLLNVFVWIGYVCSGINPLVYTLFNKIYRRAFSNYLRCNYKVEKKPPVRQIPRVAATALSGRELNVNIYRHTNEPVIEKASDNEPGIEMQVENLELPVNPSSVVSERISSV

[5] = biological target: Sodium-dependent noradrenaline transporter (Homo sapiens, UniProt P23975); experiment: Inhibition of norepinephrine reuptake at human NET expressed in MDCK cells at 100 nM
Sodium-dependent noradrenaline transporter, sequence (P23975 whole entry): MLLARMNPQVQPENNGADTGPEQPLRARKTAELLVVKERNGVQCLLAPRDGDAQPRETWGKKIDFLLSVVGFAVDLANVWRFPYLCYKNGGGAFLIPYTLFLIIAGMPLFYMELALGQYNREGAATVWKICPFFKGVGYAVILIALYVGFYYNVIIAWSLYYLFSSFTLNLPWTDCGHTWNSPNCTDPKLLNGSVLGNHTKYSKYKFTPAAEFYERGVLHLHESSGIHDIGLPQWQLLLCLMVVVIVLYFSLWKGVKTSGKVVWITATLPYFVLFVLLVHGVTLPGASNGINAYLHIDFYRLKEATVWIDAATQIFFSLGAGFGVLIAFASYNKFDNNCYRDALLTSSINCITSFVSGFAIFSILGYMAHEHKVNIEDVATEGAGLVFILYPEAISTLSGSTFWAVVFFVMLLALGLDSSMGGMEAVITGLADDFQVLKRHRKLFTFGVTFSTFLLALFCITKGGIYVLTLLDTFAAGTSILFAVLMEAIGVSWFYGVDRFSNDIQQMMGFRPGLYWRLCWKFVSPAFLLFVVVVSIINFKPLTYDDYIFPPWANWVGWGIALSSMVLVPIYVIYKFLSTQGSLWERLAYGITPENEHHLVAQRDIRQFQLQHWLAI

[6] = AUC in rat at 10 mg/kg, iv; assay type: ADME, organism-based; set-up: dose 10 mg/kg, route intravenous; conditions: plasma
[7] = biological target: Sodium-dependent dopamine transporter (Homo sapiens, UniProt Q01959); experiment: Inhibition of dopamine reuptake at human dopamine transporter expressed in CHO cells; assay type: cell-based
Sodium-dependent dopamine transporter, sequence (Q01959 whole entry): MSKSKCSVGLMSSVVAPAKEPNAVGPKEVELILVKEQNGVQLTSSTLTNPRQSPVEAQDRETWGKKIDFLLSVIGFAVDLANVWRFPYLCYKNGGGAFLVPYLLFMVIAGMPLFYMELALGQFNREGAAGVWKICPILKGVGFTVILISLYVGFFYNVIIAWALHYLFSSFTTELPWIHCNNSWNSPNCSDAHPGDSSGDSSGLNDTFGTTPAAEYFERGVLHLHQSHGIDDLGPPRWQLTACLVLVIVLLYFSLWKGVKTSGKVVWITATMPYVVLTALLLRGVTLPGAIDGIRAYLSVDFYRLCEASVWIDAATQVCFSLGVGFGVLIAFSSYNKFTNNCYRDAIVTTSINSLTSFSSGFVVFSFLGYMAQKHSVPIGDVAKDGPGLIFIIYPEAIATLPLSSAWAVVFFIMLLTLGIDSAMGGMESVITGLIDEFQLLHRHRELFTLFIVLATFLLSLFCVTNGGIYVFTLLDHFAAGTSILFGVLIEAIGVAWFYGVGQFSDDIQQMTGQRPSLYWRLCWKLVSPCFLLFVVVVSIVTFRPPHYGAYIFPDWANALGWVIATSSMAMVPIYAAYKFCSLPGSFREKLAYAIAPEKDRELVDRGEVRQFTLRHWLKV
Outline: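 CHO-K1 cells stably expressing human DAT, assayed for [3H]DA uptake in duplicate. Nomifensine served as standard. IC50 determined.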

[8] = Cmax in rat at 10 mg/kg, iv; assay type: ADME, organism-based; set-up: dose 10 mg/kg, route intravenous; conditions: in vivo
Mus musculus [9] = experiment: Potentiation of […]-induced serotonin syndrome like behavior in po dosed mouse; assay type: functional; conditions: read-out: MED
Outline: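 Mice, oral dosing. For serotonin potentiation, 5-hydroxytryptophan (5-HTP, serotonin precursor) is given to induce serotonin syndrome-like head twitch/stereotypy counts. Response is expressed as % potentiation relative to control group (0%). Minimal effective dose is the lowest dose reaching p <0.05. Doses are in mg/kg.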

Cytochrome P450 2C19 = Cytochrome P450 2C19 (Homo sapiens, UniProt P33261); experiment: Inhibition of CYP2C19; assay type: ADME
Cytochrome P450 2C19, sequence (P33261 whole entry): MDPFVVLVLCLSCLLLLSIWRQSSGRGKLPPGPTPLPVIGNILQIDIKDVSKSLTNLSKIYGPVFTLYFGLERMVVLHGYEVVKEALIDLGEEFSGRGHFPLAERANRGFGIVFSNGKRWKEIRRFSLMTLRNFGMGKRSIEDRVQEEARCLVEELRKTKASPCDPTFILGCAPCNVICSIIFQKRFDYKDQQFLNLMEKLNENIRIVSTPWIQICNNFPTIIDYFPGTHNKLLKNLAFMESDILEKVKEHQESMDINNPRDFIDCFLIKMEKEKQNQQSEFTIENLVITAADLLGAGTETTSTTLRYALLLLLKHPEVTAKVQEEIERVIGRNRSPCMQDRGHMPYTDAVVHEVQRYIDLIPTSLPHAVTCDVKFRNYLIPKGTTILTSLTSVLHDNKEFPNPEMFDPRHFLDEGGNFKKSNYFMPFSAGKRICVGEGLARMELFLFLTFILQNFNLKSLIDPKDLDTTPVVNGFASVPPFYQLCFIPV

Work on `CNCC[C@@H](c1ccc(Cl)c(Cl)c1)n1nnc(C)n1` yielded an Activity (Mus musculus [1]) of 134%, a Tmax [2] of 45 min and an inhibition in vivo at 30 mg/kg (Mus musculus [3]) of 94.4%. The inhibition [4] was 66%, the inhibition [5] was 84% and the AUC [6] was 3830 ng·h/mL. The IC50 [7] was 58 nM, the Cmax [8] was 3830 ng/mL and the minimal effective dose (Mus musculus [9]) was 30 mg/kg. It also gave an IC50 (Cytochrome P450 2C19) greater than 10000 nM.
